In ChEMBL document CHEMBL3739379, “Anti-Candida activity and cytotoxicity of a large library of new N-substituted-1,3-thiazolidin-4-one derivatives” (Eur J Med Chem, 2016):
Converted amounts (≈) assume the structure as drawn.

Columns and labels:
Format in all cases: functional
Enterococcus faecalis = test: Antibacterial activity against […] faecalis after 18 to 22 hrs by broth microdilution method
Procedure, shortened: (§1)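 Broth microdilution per NCCLS in Mueller-Hinton II broth; isolates subcultured for purity. Compounds dissolved in DMSO, serial dilutions 256 to 0.5 µg/mL; inoculum 10^5/mL. Controls: organism without compound, medium only. Incubation 18 to 22 h at 35 °C. MIC is the lowest concentration giving complete growth inhibition, read by unaided eye.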

[Candida] sake = Antifungal activity against Candida sake clinical isolate after 24 hrs by sabouraud dextrose broth based microdilution method; conditions: Fermentozyma sake
Procedure, shortened: (§2)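 Clinical isolates identified by conventional methods and subcultured for purity. Broth microdilution per NCCLS in Sabouraud dextrose broth; compounds dissolved in DMSO and serially diluted; inoculum 10^3/mL. Controls: fungi without compound, medium only. Incubated 24 h at 37 °C. MIC is the lowest concentration with complete growth inhibition by unaided eye. Values are geometric means over isolates per species.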

Candida tropicalis = test: Antifungal activity against Candida tropicalis clinical isolate after 24 hrs by sabouraud dextrose broth based microdilution method; procedure, shortened: as §2
Candida parapsilosis = test: Antifungal activity against Candida parapsilosis clinical isolate after 24 hrs by sabouraud dextrose broth based microdilution method; conditions: Lodderomyces parapsilosis; procedure, shortened: as §2
Nakaseomyces glabratus = test: Antifungal activity against Candida glabrata clinical isolate after 24 hrs by sabouraud dextrose broth based microdilution method; procedure, shortened: as §2
Proteus mirabilis = test: Antibacterial activity against Proteus mirabilis after 18 to 22 hrs by broth microdilution method; procedure, shortened: as §1
Candida albicans = test: Antifungal activity against Candida albicans clinical isolate after 24 hrs by sabouraud dextrose broth based microdilution method; procedure, shortened: as §2
Enterobacter sp. = test: Antibacterial activity against Enterobacter sp. after 18 to 22 hrs by broth microdilution method; procedure, shortened: as §1
Pichia kudriavzevii = test: Antifungal activity against Candida krusei clinical isolate after 24 hrs by sabouraud dextrose broth based microdilution method; procedure, shortened: as §2
Staphylococcus aureus = test: Antibacterial activity against Staphylococcus aureus after 18 to 22 hrs by broth microdilution method; procedure, shortened: as §1
[1] = tested on: Staphylococcus haemolyticus; test: Antibacterial activity against Staphylococcus haemolyticus after 18 to 22 hrs by broth microdilution method; procedure, shortened: as §1
Escherichia coli = test: Antibacterial activity against Escherichia coli at after 18 to 22 hrs by broth microdilution method; procedure, shortened: as §1
Staphylococcus warneri = test: Antibacterial activity against Staphylococcus warneri after 18 to 22 hrs by broth microdilution method; procedure, shortened: as §1
Klebsiella oxytoca = test: Antibacterial activity against Klebsiella oxytoca after 18 to 22 hrs by broth microdilution method; procedure, shortened: as §1

Row | Compound | MIC (Enterococcus faecalis) [µg/mL] | MIC ([Candida] sake) [µg/mL] | MIC (Candida tropicalis) [µg/mL] | MIC (Candida parapsilosis) [µg/mL] | MIC (Nakaseomyces glabratus) [µg/mL] | MIC (Proteus mirabilis) [µg/mL] | MIC (Candida albicans) [µg/mL] | MIC (Enterobacter sp.) [µg/mL] | MIC (Pichia kudriavzevii) [µg/mL] | MIC (Staphylococcus aureus) [µg/mL] | MIC [1] [µg/mL] | MIC (Escherichia coli) [µg/mL] | MIC (Staphylococcus warneri) [µg/mL] | MIC (Klebsiella oxytoca) [µg/mL]
1 | CCC/C(C)=N/N=C1\SCC(=O)N1CN1C(=O)c2ccccc2C1=O | > 256 | 4 (≈ 11.2 µM) | 4 (≈ 11.2 µM) | 2 (≈ 5.58 µM) | 2 (≈ 5.58 µM) | > 256 | 2 (≈ 5.58 µM) | > 256 | 2 (≈ 5.58 µM) | > 256 | > 256 | > 256 | > 256 | > 256
2 | O=C1CS/C(=N\N=C\c2cccnc2)N1Cc1cccc2ccccc12 | > 256 | 32 (≈ 88.8 µM) | 8 (≈ 22.2 µM) | 32 (≈ 88.8 µM) | 8 (≈ 22.2 µM) | > 256 | 4 (≈ 11.1 µM) | > 256 | 32 (≈ 88.8 µM) | > 256 | > 256 | > 256 | > 256 | > 256
3 | O=C1CS/C(=N\N=C\c2ccco2)N1Cc1cccc2ccccc12 | > 256 | 2 (≈ 5.72 µM) | 8 (≈ 22.9 µM) | 16 (≈ 45.8 µM) | 8 (≈ 22.9 µM) | > 256 | 16 (≈ 45.8 µM) | > 256 | 16 (≈ 45.8 µM) | > 256 | > 256 | > 256 | > 256 | > 256
4 | C=CCC/C(C)=N/N=C1\SCC(=O)N1CN1C(=O)c2ccccc2C1=O | > 256 | 8 (≈ 21.6 µM) | 4 (≈ 10.8 µM) | 128 (≈ 346 µM) | 32 (≈ 86.4 µM) | > 256 | 4 (≈ 10.8 µM) | > 256 | 32 (≈ 86.4 µM) | > 256 | > 256 | > 256 | > 256 | > 256
5 | C/C(=N\N=C1/SCC(=O)N1Cc1cccc2ccccc12)c1ccccn1 | > 256 | 2 (≈ 5.34 µM) | 2 (≈ 5.34 µM) | 2 (≈ 5.34 µM) | 2 (≈ 5.34 µM) | > 256 | 2 (≈ 5.34 µM) | > 256 | 2 (≈ 5.34 µM) | > 256 | > 256 | > 256 | > 256 | > 256
6 | O=C1CS/C(=N\N=C\c2cccc3ccccc23)N1Cc1cccc2ccccc12 | > 256 | 8 (≈ 19.5 µM) | 32 (≈ 78.1 µM) | 8 (≈ 19.5 µM) | 64 (≈ 156 µM) | > 256 | 256 (≈ 625 µM) | > 256 | 8 (≈ 19.5 µM) | > 256 | > 256 | > 256 | > 256 | > 256
7 | O=C1CS/C(=N\N=C\c2ccc3c(c2)OCO3)N1Cc1cccc2ccccc12 | > 256 | 8 (≈ 19.8 µM) | 16 (≈ 39.7 µM) | 16 (≈ 39.7 µM) | 4 (≈ 9.91 µM) | > 256 | 8 (≈ 19.8 µM) | > 256 | 8 (≈ 19.8 µM) | > 256 | > 256 | > 256 | > 256 | > 256
8 | O=C1CS/C(=N\N=C2CCCCCCC2)N1Cc1cccc2ccccc12 | > 256 | 4 (≈ 10.5 µM) | 8 (≈ 21.1 µM) | 4 (≈ 10.5 µM) | 32 (≈ 84.3 µM) | > 256 | 4 (≈ 10.5 µM) | > 256 | 4 (≈ 10.5 µM) | > 256 | > 256 | > 256 | > 256 | > 256
9 | C/C(=N\N=C1/SCC(=O)N1Cc1cccc2ccccc12)c1cccs1 | > 256 | 2 (≈ 5.27 µM) | 2 (≈ 5.27 µM) | 16 (≈ 42.2 µM) | 8 (≈ 21.1 µM) | > 256 | 2 (≈ 5.27 µM) | > 256 | 16 (≈ 42.2 µM) | > 256 | > 256 | > 256 | > 256 | > 256
10 | C/C(=N\N=C1/SCC(=O)N1Cc1cccc2ccccc12)C1CCCCC1 | > 256 | 16 (≈ 42.2 µM) | 256 (≈ 675 µM) | 16 (≈ 42.2 µM) | 8 (≈ 21.1 µM) | > 256 | 8 (≈ 21.1 µM) | > 256 | 2 (≈ 5.27 µM) | > 256 | > 256 | > 256 | > 256 | > 256
11 | CCC(CC)=N/N=C1\SCC(=O)N1CN1C(=O)c2ccccc2C1=O | > 256 | 8 (≈ 22.3 µM) | 8 (≈ 22.3 µM) | 8 (≈ 22.3 µM) | 8 (≈ 22.3 µM) | > 256 | 2 (≈ 5.58 µM) | > 256 | 8 (≈ 22.3 µM) | > 256 | > 256 | > 256 | > 256 | > 256
12 | CC(C)=N/N=C1\SCC(=O)N1Cc1cccc2ccccc12 | > 256 | 2 (≈ 6.42 µM) | 2 (≈ 6.42 µM) | 2 (≈ 6.42 µM) | 4 (≈ 12.8 µM) | > 256 | 4 (≈ 12.8 µM) | > 256 | 2 (≈ 6.42 µM) | > 256 | > 256 | > 256 | > 256 | > 256
13 | CCCCC/C(C)=N/N=C1\SCC(=O)N1CN1C(=O)c2ccccc2C1=O | > 256 | 2 (≈ 5.17 µM) | 128 (≈ 331 µM) | 2 (≈ 5.17 µM) | 8 (≈ 20.7 µM) | > 256 | 4 (≈ 10.3 µM) | > 256 | 2 (≈ 5.17 µM) | > 256 | > 256 | > 256 | > 256 | > 256
14 | CC/C(C)=N/N=C1\SCC(=O)N1CN1C(=O)c2ccccc2C1=O | > 256 | 2 (≈ 5.81 µM) | 64 (≈ 186 µM) | 8 (≈ 23.2 µM) | 2 (≈ 5.81 µM) | > 256 | 2 (≈ 5.81 µM) | > 256 | 8 (≈ 23.2 µM) | > 256 | > 256 | > 256 | > 256 | > 256
15 | O=C1CS/C(=N\N=C\c2cccc3ccccc23)N1Cc1ccc([N+](=O)[O-])cc1 | > 256 | 8 (≈ 19.8 µM) | 16 (≈ 39.6 µM) | 8 (≈ 19.8 µM) | 64 (≈ 158 µM) | > 256 | 256 (≈ 633 µM) | > 256 | 8 (≈ 19.8 µM) | > 256 | > 256 | > 256 | > 256 | > 256
16 | C/C(=N\N=C1/SCC(=O)N1Cc1cccc2ccccc12)c1ccccc1 | > 256 | 8 (≈ 21.4 µM) | 2 (≈ 5.36 µM) | 32 (≈ 85.7 µM) | 8 (≈ 21.4 µM) | > 256 | 2 (≈ 5.36 µM) | > 256 | 32 (≈ 85.7 µM) | > 256 | > 256 | > 256 | > 256 | > 256
17 | C/C(=N\N=C1/SCC(=O)N1Cc1cccc2ccccc12)c1ccco1 | > 256 | 4 (≈ 11 µM) | 128 (≈ 352 µM) | 4 (≈ 11 µM) | 32 (≈ 88 µM) | > 256 | 32 (≈ 88 µM) | > 256 | 4 (≈ 11 µM) | > 256 | > 256 | > 256 | > 256 | > 256
18 | C[C@@H]1[C@H](O)[C@@H](C)/C=C/C=C/C=C/C=C/C=C/C=C/C=C/[C@H](O[C@@H]2O[C@H](C)[C@@H](O)[C@H](N)[C@@H]2O)C[C@@H]2O[C@](O)(C[C@@H](O)C[C@@H](O)[C@H](O)CC[C@@H](O)C[C@@H](O)CC(=O)O[C@H]1C)C[C@H](O)[C@H]2C(=O)O [AMPHOTERICIN B] | – | 2 (≈ 2.16 µM) | 2 (≈ 2.16 µM) | 2 (≈ 2.16 µM) | 4 (≈ 4.33 µM) | – | 4 (≈ 4.33 µM) | – | 4 (≈ 4.33 µM) | – | – | – | – | –
19 | CC(C)(O/N=C(\C(=O)N[C@@H]1C(=O)N2C(C(=O)[O-])=C(C[n+]3ccccc3)CS[C@H]12)c1csc(N)n1)C(=O)O [CEFTAZIDIME] | 4 (≈ 7.32 µM) | – | – | – | – | 8 (≈ 14.6 µM) | – | 8 (≈ 14.6 µM) | – | 2 (≈ 3.66 µM) | 4 (≈ 7.32 µM) | 4 (≈ 7.32 µM) | 4 (≈ 7.32 µM) | 8 (≈ 14.6 µM)
20 | Clc1ccccc1C(c1ccccc1)(c1ccccc1)n1ccnc1 [CLOTRIMAZOLE] | – | 2 (≈ 5.8 µM) | 2 (≈ 5.8 µM) | 2 (≈ 5.8 µM) | 2 (≈ 5.8 µM) | – | 2 (≈ 5.8 µM) | – | 2 (≈ 5.8 µM) | – | – | – | – | –
21 | OC(Cn1cncn1)(Cn1cncn1)c1ccc(F)cc1F [FLUCONAZOLE] | – | 2 (≈ 6.53 µM) | 2 (≈ 6.53 µM) | 2 (≈ 6.53 µM) | 2 (≈ 6.53 µM) | – | 2 (≈ 6.53 µM) | – | 2 (≈ 6.53 µM) | – | – | – | – | –
22 | CC(=O)N1CCN(c2ccc(OCC3COC(Cn4ccnc4)(c4ccc(Cl)cc4Cl)O3)cc2)CC1 (configuration not stated) [KETOCONAZOLE] | – | 4 (≈ 7.53 µM) | 2 (≈ 3.76 µM) | 2 (≈ 3.76 µM) | 2 (≈ 3.76 µM) | – | 2 (≈ 3.76 µM) | – | 4 (≈ 7.53 µM) | – | – | – | – | –
23 | Clc1ccc(COC(Cn2ccnc2)c2ccc(Cl)cc2Cl)c(Cl)c1 (configuration not stated) [MICONAZOLE] | – | 2 (≈ 4.81 µM) | 2 (≈ 4.81 µM) | 4 (≈ 9.61 µM) | 4 (≈ 9.61 µM) | – | 2 (≈ 4.81 µM) | – | 4 (≈ 9.61 µM) | – | – | – | – | –
24 | Clc1ccc(C(Cn2ccnc2)OCc2ccsc2Cl)c(Cl)c1 (configuration not stated) [TIOCONAZOLE] | – | 4 (≈ 10.3 µM) | 8 (≈ 20.6 µM) | 8 (≈ 20.6 µM) | 4 (≈ 10.3 µM) | – | 8 (≈ 20.6 µM) | – | 8 (≈ 20.6 µM) | – | – | – | – | –
